Reference: ChEMBL document CHEMBL1142721, “Nanomolar inhibitors of CNS epinephrine biosynthesis: (R)-(+)-3-fluoromethyl-7-(N-substituted aminosulfonyl)-1,2,3,4-tetrahydroisoquinolines as potent and highly selective inhibitors of phenylethanolamine N-methyltransferase1” (J Med Chem, 2005)

Target: T1, Alpha-2A adrenergic receptor (Rattus norvegicus, UniProt P22909)
T1 sequence (P22909 whole entry): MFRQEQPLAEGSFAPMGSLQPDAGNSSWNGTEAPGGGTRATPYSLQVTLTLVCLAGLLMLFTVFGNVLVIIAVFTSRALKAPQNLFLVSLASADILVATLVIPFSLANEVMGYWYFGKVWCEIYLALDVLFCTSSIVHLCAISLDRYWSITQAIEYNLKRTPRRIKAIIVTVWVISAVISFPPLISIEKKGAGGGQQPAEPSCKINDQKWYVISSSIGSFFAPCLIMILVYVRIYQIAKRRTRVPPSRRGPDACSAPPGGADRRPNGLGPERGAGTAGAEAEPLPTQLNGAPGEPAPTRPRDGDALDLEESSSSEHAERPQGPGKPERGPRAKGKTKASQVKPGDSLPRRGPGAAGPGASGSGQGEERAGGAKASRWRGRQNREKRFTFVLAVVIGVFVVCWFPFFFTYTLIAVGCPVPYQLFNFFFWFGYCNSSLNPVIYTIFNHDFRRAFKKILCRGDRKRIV
Assay: In vitro binding affinity against rat Alpha-2 adrenergic receptor using [3H]clonidine
Outline: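 Rat cortex membranes (male Sprague-Dawley) washed by three 50 000 × g spins in ice-cold 50 mM Tris/HCl pH 7.7. Incubated with [3H]clonidine at 2.0 nM final, 25 °C, 30 min. Bound ligand recovered on GF/B filters and counted. Nonspecific binding set with 2 µM phentolamine. Quadruplicate, 5 concentrations over a 16-fold range. IC50 from log-probit analysis, converted by Ki = IC50/(1 + [clonidine]/KD).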

Row | SMILES | Ki [µM]
1 | O=S(=O)(NCC(F)(F)F)c1ccc2c(c1)CN[C@@H](CF)C2 | 1000
2 | O=S(=O)(NCCC(F)(F)F)c1ccc2c(c1)CN[C@@H](CF)C2 | 670
3 | NS(=O)(=O)c1ccc2c(c1)CN[C@@H](CF)C2 | 700
4 | O=S(=O)(Nc1ccc(Cl)cc1)c1ccc2c(c1)CNC(CF)C2 (racemic) | 140
5 | O=S(=O)(Nc1ccc(Cl)cc1)c1ccc2c(c1)CN[C@@H](CF)C2 | 140
6 | O=S(=O)(c1ccc2c(c1)CNC(CF)C2)N1CCSCC1 (racemic) | 190
7 | O=S(=O)(NCC(F)(F)F)c1ccc2c(c1)CNC(CF)C2 (racemic) | 1200
8 | O=S(=O)(c1ccc2c(c1)CN[C@@H](CF)C2)N1CCSCC1 | 200
9 | CCNS(=O)(=O)c1ccc2c(c1)CN[C@@H](CF)C2 | 550
10 | NS(=O)(=O)c1ccc2c(c1)CNC(CF)C2 (racemic) | 680
11 | O=S(=O)(NCCC(F)(F)F)c1ccc2c(c1)CNC(CF)C2 (configuration not stated) | 660
12 | CCCNS(=O)(=O)c1ccc2c(c1)CN[C@@H](CF)C2 | 570
13 | COCCCNS(=O)(=O)c1ccc2c(c1)CNC(CF)C2 (racemic) | 750
14 | O=S(=O)(Nc1ccc(Cl)cc1)c1ccc2c(c1)CN[C@H](CF)C2 | 150
15 | CCCNS(=O)(=O)c1ccc2c(c1)CNC(CF)C2 (racemic) | 610
16 | CCNS(=O)(=O)c1ccc2c(c1)CNC(CF)C2 (racemic) | 550
17 | COCCCNS(=O)(=O)c1ccc2c(c1)CN[C@@H](CF)C2 | 680
